High-throughput results as filed in PubChem.
Ecoli tolC: growth inhibitors of E. coli tolC mutant, primary screen, strain BW25113 ΔtolC::kan, 384-well; OD615; growth inhibition, % at 10 µM (by protocol); 65,000 tested, 2.2% active; AID 573, 2007;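 active means growth inhibition at or above a cutoff equal to the mean over every tested compound plus 3 SD, cut at about 60% in these data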;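 further: growth measured after 20 h incubation at 37 °C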
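Test system: E. coli BW25113 ΔtolC::kan bacteria; incubation: 37 °C, 20 h exposure; medium: LB broth supplemented with 50 µg/mL kanamycin; read-out basis: percent growth inhibition; signal: A615 absorbance measurement; compound: 10 µM final, single dose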
Ecoli WT expand: growth inhibitors of wild-type E. coli, primary screen, strain BW25113, expanded library, OD600 | OD600 absorbance | growth inhibition, % at 100 µM | 98,000 tested, 0.15% active | AID 710, 2007;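 active means growth inhibition above about 50% at one test dose, limit read from the data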;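 further: growth measured after 20 h incubation at 37 °C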
PostGolgi yeast: phenotypic screen on post-Golgi transport, primary screen. inhibition, % at 10 µM. AID 739, 2007. post-Golgi transport phenotypic cell assay. 98,000 tested, 0.9% active;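 further: yeast cells grown in 1536-well plates; yeast grown about 18 h at 30C before absorbance read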
PostGolgi ctrl: growth inhibition of yeast control strain, primary screen, counter-screen for post-Golgi transport modulator project | inhibition, % at 10 µM | 98,000 tested, 5% active | efflux-deficient yeast background strain, growth absorbance A615, 16 h
EphB4 ephrin blk: EphB4-ephrin-B2 interaction antagonists, primary screen, biochemical, TNYL-RAW peptide probe, fluorescence polarization. EphB4 LBD / TNYL-RAW-Alexa532 peptide. 97,000 tested, 0.15% active. Ephrin type-B receptor 4 (Homo sapiens), P54760. inhibition, % at 7 µM;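 active means inhibition above the screen-wide mean inhibition plus 3 SD, cut at about 15% in these data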
Target sequence (P54760 whole entry, looked up, the tested form may be a part): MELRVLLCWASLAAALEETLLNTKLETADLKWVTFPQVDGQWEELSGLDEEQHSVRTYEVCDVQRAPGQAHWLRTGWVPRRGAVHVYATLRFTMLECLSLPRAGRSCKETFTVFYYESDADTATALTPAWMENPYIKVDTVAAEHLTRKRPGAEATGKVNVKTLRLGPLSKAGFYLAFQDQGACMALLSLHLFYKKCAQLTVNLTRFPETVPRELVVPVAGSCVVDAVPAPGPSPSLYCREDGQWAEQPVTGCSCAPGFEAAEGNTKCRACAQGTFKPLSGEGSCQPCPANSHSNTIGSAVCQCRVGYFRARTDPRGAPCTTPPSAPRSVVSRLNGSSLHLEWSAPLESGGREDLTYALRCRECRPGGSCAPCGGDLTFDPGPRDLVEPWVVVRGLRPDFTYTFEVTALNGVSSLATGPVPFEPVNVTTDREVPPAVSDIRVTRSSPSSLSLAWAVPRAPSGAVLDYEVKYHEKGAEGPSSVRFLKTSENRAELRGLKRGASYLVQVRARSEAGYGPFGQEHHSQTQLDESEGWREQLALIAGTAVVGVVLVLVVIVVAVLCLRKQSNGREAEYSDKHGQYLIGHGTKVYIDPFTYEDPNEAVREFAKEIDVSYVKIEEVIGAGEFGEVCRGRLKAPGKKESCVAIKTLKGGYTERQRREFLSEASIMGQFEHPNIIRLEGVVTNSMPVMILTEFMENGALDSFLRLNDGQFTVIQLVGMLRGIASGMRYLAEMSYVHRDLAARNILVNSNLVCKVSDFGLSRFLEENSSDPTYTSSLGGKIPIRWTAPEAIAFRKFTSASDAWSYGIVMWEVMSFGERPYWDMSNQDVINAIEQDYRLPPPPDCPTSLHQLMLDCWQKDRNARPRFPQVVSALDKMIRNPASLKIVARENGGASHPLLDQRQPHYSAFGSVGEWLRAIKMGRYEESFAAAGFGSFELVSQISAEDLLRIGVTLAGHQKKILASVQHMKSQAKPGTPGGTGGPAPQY
Hits are given with their value; n = inactive; x = no result given. A selection: hits, their analogues and other compounds. The true share with any hit is near 6%. Unless noted, no stated cut-off is given here; in the data, active means inhibition above about 30%; inactive means the rest.

SMILES	Ecoli tolC	Ecoli WT expand	PostGolgi yeast	PostGolgi ctrl	EphB4 ephrin blk
C=C(C)[C@H]1CC=C(C)/C(=N/NC(=O)CNc2ccccc2OC)C1	x	n	n	54.0	n
O=C(Nc1cccc(C(F)(F)F)c1)N1CCC(c2nc(-c3ccc(F)cc3)no2)CC1	89	n	n	70	n
COc1ccccc1CCn1cnc2c3cc(C)ccc3n(C)c2c1=O	n	n	n	n	n
Cc1nc(-c2ccccc2)sc1-c1nc(-c2cccnc2)ncc1S(=O)(=O)c1ccccc1	x	n	n	32.1	n
COc1ccc(OC)c(NC(=S)N2CCN(C/C=C/c3ccccc3)CC2)c1	x	n	n	n	n
OC(CN1CCN(c2cccc(C(F)(F)F)c2)CC1)c1c[nH]c2ccccc12 (centres undefined)	n	n	n	n	n
CCOC(=O)c1sc(NC(=O)CSc2n[nH]c(-c3ccccc3)n2)c(C#N)c1C	100	n	n	41	x
COC(=O)c1onc(-c2c(C)cc(C)cc2C)c1C(=O)OC	x	n	n	n	n
CCn1c(Oc2ccc(Oc3ncc(Cl)cc3Cl)cc2)nc2c1c(=O)n(C)c(=O)n2C	n	x	x	x	x
C=CCN1C(=O)C(Cc2ccccc2)S/C1=N/N=C/c1cccs1 (centres undefined)	x	n	n	38	n
COc1cccc(C(=O)/C=C/Nc2ccc(S(=O)(=O)Nc3cccc(C(C)=O)c3)cc2)c1	x	n	n	42.5	n
CCN(CC)S(=O)(=O)c1ccc2[nH]cc(C(=O)NCCC3=CCCCC3)c(=O)c2c1	97.7	n	n	n	n
CCC1C(=O)Nc2nc(-c3ccccc3)c(-c3ccccc3)n2N=C1C (centres undefined)	x	n	n	42	n
Cc1ccc(NC(=O)/C(=C\c2cccnc2)NC(=O)c2ccco2)cc1	x	n	n	n	n
O=c1cc(-c2ccc(F)cc2)oc2ccccc12	x	x	x	x	n
N#CCSc1nnc(CNc2cccc(Cl)c2)o1	n	n	n	n	n
Cc1cccc(NC(=O)c2cc3ccccc3o2)c1	n	n	n	n	n
COC(=O)c1c(C)n(-c2ccc(C)cc2)c2ccc(O)cc12	x	n	n	47	n
O=C(Nc1ccc(Cl)cc1)N1CCC(c2nc(-c3ccccc3Cl)no2)CC1	x	n	n	40	n
COC(=O)C1=C(N)Oc2cc(C)n(CC3CCCO3)c(=O)c2C1c1ccc(Cl)cc1 (centres undefined)	n	n	n	n	n
Cc1cc(C)c2[nH]c(=O)c(C(c3nnnn3CC3CCCO3)N3CCC(C)CC3)cc2c1 (centres undefined)	n	n	n	n	x
CS(=O)(=O)Nc1cccc2cccnc12	n	n	n	n	n
O=C1CNCc2[nH]c3ccccc3c2N1c1ccccc1	n	n	n	32	n
Cc1ccc(C)c(NC(=O)CSc2nnc(CCCCCNC(=O)OC(C)(C)C)o2)c1	n	n	n	n	n
CCCCNC(=O)c1sc(=S)n(-c2ccccc2OC)c1N	x	n	n	n	n
SMILES	Ecoli tolC	Ecoli WT expand	PostGolgi yeast	PostGolgi ctrl	EphB4 ephrin blk
O=C(NC1CC1)c1nc2c(nnn2Cc2ccccc2Cl)c(=O)[nH]1	x	x	x	x	n
Cc1cc(C)c(CSc2ncc(-c3ccc([N+](=O)[O-])cc3)[nH]2)c(C)c1	x	n	n	48.5	n
CC(=O)N(C)/C=C1\Sc2ccccc2C1=O	x	n	n	44.4	n
NC(=O)NCCC1=CCCCC1	x	n	n	n	n
CC(C)(C)NC(=O)CSc1nc2ccccc2n1-c1ccccc1	x	n	n	33	n
Cc1nn(CC(=O)Nc2sc3c(c2C#N)CCC(C(C)(C)C)C3)c(C)c1[N+](=O)[O-] (centres undefined)	x	n	n	35.1	n
O=C(Oc1ccccc1)c1cc2ccccc2o1	71.0	n	n	n	n
CC1=C(CC/C(C)=N/NC(N)=S)C(C)(C)CCC1	x	x	x	x	n
O=C(Nc1ccc(Cl)cc1)N1CCC(c2nc(-c3cccs3)no2)CC1	100	n	x	44	n
CCC(c1nnnn1CCOC)N1CCN(Cc2ccccc2)CC1 (centres undefined)	n	n	n	31.0	n
Cc1oc2c(c1C(=O)c1ccc(Cl)cc1)C(=O)C(=O)c1ccccc1-2	x	n	45.0	58.4	n
Cc1cc(OC(C)C(=O)N/N=C/CC(C)c2ccccc2)ccc1Cl (centres undefined)	x	n	n	n	n
COc1ccc(-c2nnn(Cc3ccccc3F)n2)cc1	x	x	x	x	n
CCN(CC)c1ccc(-c2nc3cnccn3c2NC2CCCC2)cc1	x	n	n	35	n
CC(C)[C@H](NC(=O)NCCc1ccc(F)cc1)C(=O)O	n	n	n	n	n
CCCc1nnc(NC(=O)C(CC)OC(=O)c2cc(C)nc3ccccc23)s1 (centres undefined)	x	n	n	n	n
CCOc1ccc2nc(SCC(=O)Nc3cc4c(cc3C(C)=O)OCO4)[nH]c2c1	x	n	n	n	n
COc1ccc(Cl)cc1-c1nc(-c2ccc(NC(=O)c3ccncc3)cc2)no1	n	x	x	x	n
CCc1ccc(/C=N/NC(=O)c2cc(C3CC3)nc3ccccc23)s1	x	n	n	32	n
COc1ccc(C(=O)c2ccc(N3CCN(C(=O)c4ccc(F)cc4)CC3)c(F)c2)cc1Br	x	n	n	n	n
Cc1cc2oc(C(=O)N(Cc3ccccc3)C3CCS(=O)(=O)C3)cc(=O)c2cc1Cl (centres undefined)	x	n	n	n	n
O=C(c1cccs1)N1CCCC(c2ccccc2)C1 (centres undefined)	n	n	n	36.9	n
COc1ccc(NC2=C(C)C(=O)CC2)cc1	n	n	n	46	n
O=C(NCCc1ccccc1)c1nc2c(nnn2Cc2ccccc2Cl)c(=O)[nH]1	96.6	n	n	n	n
Cc1ccccc1CSCCNS(C)(=O)=O	x	n	n	n	n
CCCn1nnnc1NC(=O)CSc1ccc(Cl)cc1	75	n	n	n	n
COc1ccc(Cc2nnc(SCC(=O)N3CCN(c4ccccc4)CC3)o2)cc1	n	n	n	36	n
Cn1cccc1C(=O)Nc1nc(-c2ccccn2)cs1	90	n	n	n	n
Cc1ccc(-c2cc(C(=O)NCc3cnn(C)c3C)c3cc(Br)ccc3n2)cc1	x	n	n	50	n
CCn1nnnc1SCC(=O)c1cc(OC)ccc1OC	n	n	n	n	x
